Test results: ChEMBL document CHEMBL4004807 (J Med Chem, 2017)
Values belong to the molecule of their own block, whether it stands above or below them. The source made the active and inactive calls. The rule behind the calls is not given here.

Legend:
[1] = molecular target: T1, Prostacyclin receptor (Homo sapiens, UniProt P43119); assay: Agonist activity at IP receptor in PAH patient-derived primary pulmonary arterial smooth muscle cells assessed as induction of cAMP levels after 1 hr by HTRF method; type: functional
T1 sequence (P43119 whole entry): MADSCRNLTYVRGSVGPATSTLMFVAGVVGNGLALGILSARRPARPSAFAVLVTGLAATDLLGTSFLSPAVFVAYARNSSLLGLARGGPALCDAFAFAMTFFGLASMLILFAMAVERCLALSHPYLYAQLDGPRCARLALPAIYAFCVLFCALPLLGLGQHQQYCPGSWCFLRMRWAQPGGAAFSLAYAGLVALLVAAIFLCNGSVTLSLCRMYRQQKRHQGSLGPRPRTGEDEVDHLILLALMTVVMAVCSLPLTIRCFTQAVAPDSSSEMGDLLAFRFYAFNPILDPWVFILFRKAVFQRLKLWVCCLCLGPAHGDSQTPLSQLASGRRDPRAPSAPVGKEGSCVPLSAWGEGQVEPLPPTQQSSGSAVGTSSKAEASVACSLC

[2] = Selectivity ratio of EC50 for recombinant rat IP receptor expressed in CHO-K1 cells to EC50 for recombinant human IP receptor expressed in CHO-K1 cells; type: cell-based
[3] = molecular target: T1, Prostacyclin receptor; assay: Ratio of IC50 for IP receptor in human primary platelets to EC50 for recombinant human IP receptor expressed in CHO-K1 cells; type: cell-based
[4] = Volume of distribution at steady state in Sprague-Dawley rat at 2 mg/kg, iv or 10 mg/kg, po; type: ADME, organism-based; settings: in vivo
[5] = test system: Rattus norvegicus; assay: AUC (0 to infinity) in Sprague-Dawley rat at 10 mg/kg, po; type: ADME, organism-based; parameters: dose 10 mg/kg, route oral, time infinity; settings: in vivo
How it was run: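 Sprague-Dawley rats, single oral dose of 10.0 mg/kg; AUC0-inf from plasma concentrations.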

[6] = Total clearance in Sprague-Dawley rat plasma at 2 mg/kg, iv or 10 mg/kg, po; type: ADME, organism-based
[7] = molecular target: T1, Prostacyclin receptor; assay: Intrinsic activity at recombinant human IP receptor expressed in CHO-K1 cells assessed as increase in intracellular cAMP level at 10 uM after 1 hr incubation by HTRF method relative to iloprost; type: functional, cell-based
How it was run: (§1)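 Stably transfected CHO-K1 clones with receptor expression kept minimal to avoid receptor reserve. Cells at 200 000/mL in PBS with 1 mM IBMX and 0.2% BSA. 10-point 5-fold dilution series, top 10 μM, tested in triplicate plates, 1 h at room temperature. HTRF cAMP read by time-resolved fluorescence.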

[8] = Half life in human microsomes; type: ADME, Microsome
[9] = molecular target: T2, Prostaglandin D2 receptor (Homo sapiens) (UniProt Q13258); assay: Intrinsic activity at recombinant human DP1 receptor expressed in CHO-K1 cells assessed as increase in intracellular cAMP level after 1 hr incubation by HTRF method relative to prostaglandin D2; type: functional, cell-based
T2 sequence (whole entry): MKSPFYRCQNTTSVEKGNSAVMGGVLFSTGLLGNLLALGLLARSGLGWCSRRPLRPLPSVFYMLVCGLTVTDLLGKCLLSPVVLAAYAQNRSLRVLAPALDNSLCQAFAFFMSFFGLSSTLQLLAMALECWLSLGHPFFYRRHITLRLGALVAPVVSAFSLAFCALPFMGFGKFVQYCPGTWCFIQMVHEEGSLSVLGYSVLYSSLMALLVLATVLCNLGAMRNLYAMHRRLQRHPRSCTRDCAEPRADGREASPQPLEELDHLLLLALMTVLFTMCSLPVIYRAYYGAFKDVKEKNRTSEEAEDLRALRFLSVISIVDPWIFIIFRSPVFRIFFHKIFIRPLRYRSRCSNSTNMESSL
How it was run: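 CHO-K1 clonal line stably expressing DP1 at minimal level; HTRF cAMP assay, 1 h incubation at room temperature, time-resolved fluorescence read-out.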

[10] = molecular target: Prostacyclin receptor (Rattus norvegicus) (UniProt P43253); assay: Intrinsic activity at recombinant rat IP receptor expressed in CHO-K1 cells assessed as increase in intracellular cAMP level at 10 uM after 1 hr incubation by HTRF method relative to iloprost; type: functional, cell-based; how it was run: as §1
Chain of Prostacyclin receptor (Rattus norvegicus) (P43253 whole entry): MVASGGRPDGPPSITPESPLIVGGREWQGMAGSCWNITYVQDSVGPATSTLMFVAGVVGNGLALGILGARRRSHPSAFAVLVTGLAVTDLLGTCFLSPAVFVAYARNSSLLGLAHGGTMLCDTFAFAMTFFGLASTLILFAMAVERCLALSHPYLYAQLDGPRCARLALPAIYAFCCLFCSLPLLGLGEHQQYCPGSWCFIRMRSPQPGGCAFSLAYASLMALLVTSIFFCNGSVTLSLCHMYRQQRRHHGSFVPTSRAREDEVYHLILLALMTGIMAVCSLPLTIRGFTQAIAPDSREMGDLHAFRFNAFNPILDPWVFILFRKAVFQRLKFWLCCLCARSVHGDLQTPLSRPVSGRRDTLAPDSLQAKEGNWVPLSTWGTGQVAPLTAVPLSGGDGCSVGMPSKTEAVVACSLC

[11] = Half life in rat microsomes; type: ADME, Microsome
[12] = test system: Plasma; assay: Drug level in bile-duct cannulated rat plasma treated with 2-(((1r,4r)-4-(((4-chlorophenyl)(phenyl)carbamoyloxy)methyl)cyclohexyl)methoxy)acetic acid; type: ADME, cell-free
[13] = molecular target: Prostaglandin E2 receptor EP2 subtype (Homo sapiens) (UniProt P43116); assay: Agonist activity at recombinant human EP2 receptor expressed in CHO-K1 cells assessed as increase in intracellular cAMP level up to 10 uM after 1 hr incubation by HTRF method; type: functional, cell-based
Chain of Prostaglandin E2 receptor EP2 subtype (Homo sapiens) (P43116 whole entry): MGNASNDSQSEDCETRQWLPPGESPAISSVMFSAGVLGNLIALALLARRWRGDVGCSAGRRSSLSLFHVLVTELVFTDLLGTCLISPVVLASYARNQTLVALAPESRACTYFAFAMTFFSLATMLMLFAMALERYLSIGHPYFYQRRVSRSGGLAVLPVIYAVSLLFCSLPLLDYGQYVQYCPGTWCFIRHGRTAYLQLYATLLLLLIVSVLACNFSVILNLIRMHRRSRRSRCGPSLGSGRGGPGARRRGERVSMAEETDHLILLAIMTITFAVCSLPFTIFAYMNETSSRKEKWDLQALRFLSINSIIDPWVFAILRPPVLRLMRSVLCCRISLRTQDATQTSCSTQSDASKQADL

[14] = test system: Rattus norvegicus; assay: Inhibition of right ventricle hypertrophic response in Sprague-Dawley rat monocrotaline model of pulmonary arterial hypertension assessed as reduction of MCT-induced increase in ratio of right ventricular weight to left ventricle plus septum weight administered via oral gavage twice daily for 21 consecutive days starting 24 hrs after monocrotaline challenge; type: functional
How it was run: (§2)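 Male rats given 60 mg/kg monocrotaline sc on day 1 (sham: saline) under 30 mg/kg ip pentobarbital; from next day for 20 days dosed by oral gavage twice daily at 10 or 30 mg/kg in 20% HPBCD in saline (vehicle control). Day 21: RV/(LV+S) weights; mPAP via catheter under 60 mg/kg pentobarbital (30 mg/kg group, n = 5); H&E lung sections, 5 animals/group.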

[15] = Drug uptake in bile-duct cannulated rat urine; type: ADME; settings: in vivo
[16] = molecular target: T3, Prostaglandin E2 receptor EP3 subtype (Homo sapiens, UniProt P43115); assay: Agonist activity at recombinant human EP3v6 receptor expressed in melanophores assessed as induction of pigment redistribution up to 10 uM after 90 mins; settings: 1.5 h
T3 sequence (P43115 whole entry): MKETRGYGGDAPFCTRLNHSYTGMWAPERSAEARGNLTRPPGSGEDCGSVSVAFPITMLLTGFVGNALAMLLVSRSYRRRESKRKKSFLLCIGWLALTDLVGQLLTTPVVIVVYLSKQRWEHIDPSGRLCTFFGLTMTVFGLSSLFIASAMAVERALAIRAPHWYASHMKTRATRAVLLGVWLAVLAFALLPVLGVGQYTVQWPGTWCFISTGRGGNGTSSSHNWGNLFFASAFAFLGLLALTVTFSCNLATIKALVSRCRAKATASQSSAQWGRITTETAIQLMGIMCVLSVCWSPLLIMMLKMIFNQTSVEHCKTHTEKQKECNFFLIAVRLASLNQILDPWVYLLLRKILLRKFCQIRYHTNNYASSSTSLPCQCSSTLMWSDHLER
How it was run: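 Melanophores electroporated with 20 μg human EP3v6 plasmid per 400 μL cells, grown 48 h at 27 °C. Assay buffer 0.7× PBS pH 7.3 with 20 nM melatonin to aggregate pigment, 90 min at room temperature, 650 nm baseline; compounds added (10-point, 5-fold dilutions, top 10 μM final), 90 min room temperature, absorbance reread.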

[17] = Drug uptake in bile-duct cannulated rat bile; type: ADME; settings: in vivo
[18] = test system: Plasma; assay: Drug metabolism in bile-duct cannulated rat plasma assessed as 2-(((1r,4r)-4-(((4-chlorophenyl)(4-hydroxyphenyl)carbamoyloxy)methyl)cyclohexyl)methoxy)acetic acid formation; type: ADME, cell-free
[19] = Volume of distribution at steady state in Beagle dog at 0.2 mg/kg, iv; type: ADME, organism-based, Canis lupus familiaris; settings: in vivo
[20] = test system: Plasma; assay: Drug metabolism in bile-duct cannulated rat plasma assessed as 2-(2-(((1r,4r)-4-(((4-chlorophenyl)(4-hydroxyphenyl)carbamoyloxy)methyl)cyclohexyl)methoxy)acetoxy)ethanesulfonic acid formation; type: ADME, cell-free
[21] = molecular target: Prostaglandin E2 receptor EP4 subtype (Homo sapiens) (UniProt P35408); assay: Agonist activity at recombinant human EP4 receptor expressed in CHO-K1 cells assessed as increase in intracellular cAMP level up to 10 uM after 1 hr incubation by HTRF method; type: functional, cell-based
Chain of Prostaglandin E2 receptor EP4 subtype (Homo sapiens) (P35408 whole entry): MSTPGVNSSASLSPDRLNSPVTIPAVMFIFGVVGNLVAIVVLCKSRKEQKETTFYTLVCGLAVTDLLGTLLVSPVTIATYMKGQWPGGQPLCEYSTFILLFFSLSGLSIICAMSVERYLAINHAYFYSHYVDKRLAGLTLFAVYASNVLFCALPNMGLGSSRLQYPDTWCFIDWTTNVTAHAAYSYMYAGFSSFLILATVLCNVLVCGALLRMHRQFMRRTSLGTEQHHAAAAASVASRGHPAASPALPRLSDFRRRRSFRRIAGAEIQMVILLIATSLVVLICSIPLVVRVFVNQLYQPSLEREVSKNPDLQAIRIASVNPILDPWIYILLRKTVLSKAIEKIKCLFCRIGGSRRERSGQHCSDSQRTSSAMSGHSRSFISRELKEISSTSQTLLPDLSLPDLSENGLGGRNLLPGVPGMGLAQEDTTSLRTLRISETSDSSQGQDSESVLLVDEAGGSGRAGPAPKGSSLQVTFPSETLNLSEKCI

[22] = test system: Rattus norvegicus; assay: Unbound Cmax in Sprague-Dawley rat at 10 mg/kg, po administered via gavage as single dose; type: ADME, organism-based; settings: in vivo
[23] = test system: Plasma; assay: Drug uptake in bile-duct cannulated rat plasma; type: ADME, cell-free
[24] = Total clearance in cynomolgus monkey at 0.1 mg/kg, iv; type: ADME, organism-based, Macaca fascicularis; settings: in vivo
[25] = test system: Rattus norvegicus; assay: Cardioprotective effect in Sprague-Dawley rat monocrotaline model of pulmonary arterial hypertension assessed as reduction of MCT-induced increase of pulmonary arterial pressue at 30 mg/kg administered via oral gavage twice daily for 21 consecutive days starting 24 hrs after monocrotaline challenge; type: functional, organism-based; how it was run: as §2
[26] = Drug metabolism in bile-duct cannulated rat bile assessed as 2-(2-(((1r,4r)-4-(((4-chlorophenyl)(phenyl)carbamoyloxy)methyl)cyclohexyl)methoxy)acetoxy)ethanesulfonic acid formation; type: ADME
[27] = Total clearance in Beagle dog at 0.2 mg/kg, iv; type: ADME, organism-based, Canis lupus familiaris; settings: in vivo
[28] = Volume of distribution at steady state in cynomolgus monkey at 0.1 mg/kg, iv; type: ADME, organism-based, Macaca fascicularis; settings: in vivo
[29] = test system: Rattus norvegicus; assay: Inhibition of hypertrophic response in Sprague-Dawley rat monocrotaline model of pulmonary arterial hypertension assessed as reduction of MCT-induced increase in pulmonary vessel wall thickness at 30 mg/kg administered via oral gavage twice daily for 21 consecutive days starting 24 hrs after monocrotaline challenge by morphometric analysis; type: functional, organism-based; how it was run: as §2

Compound: CC(C)N(CCCCOCC(=O)O)c1cnc(-c2ccccc2)c(-c2ccccc2)n1
Activity [1]: Active

Compound: COc1ccc(N(C(=O)OC[C@H]2CC[C@@H](COCC(=O)O)CC2)c2ccccc2)cc1
Ratio EC50 [2]: 10 to 30
Ratio IC50/EC50 [3]: 2 to 10

Compound: O=C(O)COC[C@H]1CC[C@@H](COC(=O)N(c2ccccc2)c2cccc(F)c2)CC1
Ratio EC50 [2]: 10 to 30
Ratio IC50/EC50 [3]: 2 to 10

Compound: O=C(O)COC[C@H]1CC[C@H](COC(=O)N(c2ccccc2)c2ccc(Cl)c(F)c2)CC1
Ratio EC50 [2]: 10 to 30
Ratio IC50/EC50 [3]: 2 to 10
Vd [4]: 3.5 L/kg
AUC [5]: 2600 ng·h/mL
clearance [6]: 13.3 mL/min/kg

Compound: COc1ccc(N(C(=O)OC[C@H]2CC[C@H](COCC(=O)O)CC2)c2ccccc2)cc1
Ratio EC50 [2]: 10 to 30
Ratio IC50/EC50 [3]: 2 to 10
Vd [4]: 0.71 L/kg
AUC [5]: 3400 ng·h/mL
clearance [6]: 56.7 mL/min/kg

Compound: O=C(O)COC[C@H]1CC[C@@H](COC(=O)N(c2ccccc2)c2ccccc2)CC1
Ratio EC50 [2]: 10 to 30
Ratio IC50/EC50 [3]: 2 to 10

Compound: O=C(O)COC[C@H]1CC[C@H](COC(=O)N(c2ccc(O)cc2)c2ccc(Cl)cc2)CC1
Drug metabolism [12]: Metabolite_Detected

Compound: O=C(O)COC[C@H]1CC[C@H](COC(=O)N(c2ccccc2)c2ccc(Cl)cc2)CC1
Activity [13]: inactive
inhibition [14]: Dose-dependent effect
Drug uptake [15]: Active
Activity [16]: Active
Drug uptake [17]: Active
Drug metabolism [18]: Metabolite_Detected
Vd [19]: 0.308 L/kg
Drug metabolism [20]: Metabolite_Detected
Activity [21]: inactive
fCmax [22]: 100 nM
Drug uptake [23]: Active
clearance [24]: 14.7 mL/min/kg
Activity [25]: Active
Drug metabolism [26]: Metabolite_Detected
clearance [27]: 3.37 mL/min/kg
Vd [28]: 10.1 L/kg
AUC [5]: 14600 ng·h/mL
clearance [6]: 7.12 mL/min/kg
inhibition [29]: Active

Continued, in another order:

Ratio IC50/EC50 [3]: 2 to 10
Compound: O=C(O)COC[C@H]1CC[C@H](COC(=O)N(c2ccc(Cl)cc2)c2cccc(F)c2)CC1
Ratio EC50 [2]: 10 to 30

Intrinsic activity [7]: 80%
half-life [8]: > 1 h
Intrinsic activity [9]: 30%
Intrinsic activity [10]: 88%
half-life [11]: > 1 h
Compound: O=C(O)COC[C@H]1CC[C@@H](COC(=O)N(c2ccccc2)c2cccc(Cl)c2)CC1

Ratio IC50/EC50 [3]: 2 to 10
Vd [4]: 6.2 L/kg
AUC [5]: 7900 ng·h/mL
clearance [6]: 30 mL/min/kg
Compound: O=C(O)COC[C@H]1CC[C@H](COC(=O)N(c2ccccc2)c2ccc(F)cc2)CC1
Ratio EC50 [2]: 10 to 30

Ratio IC50/EC50 [3]: 2 to 10
Compound: O=C(O)COC[C@H]1CC[C@H](COC(=O)N(c2ccccc2)c2ccc(F)c(Cl)c2)CC1
Ratio EC50 [2]: 10 to 30
